Assay outcomes: PubChem, Sanford-Burnham Center for Chemical Genomics
Apaf-1 act = activators of human Apaf-1 apoptosome, primary screen, biochemical, DEVD-Rh110 fluorescence, uHTS. Apoptotic protease-activating factor 1 (Homo sapiens), O14727. Apaf-1 apoptosome caspase-3 activation; active compounds read low. activity change, negative = activation, % at 20 µM. AID 489031, 2010. actives 0.31% (n = 330,000);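 active = activity change at or below -40% at 20 µM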
Target sequence (O14727 whole entry, looked up): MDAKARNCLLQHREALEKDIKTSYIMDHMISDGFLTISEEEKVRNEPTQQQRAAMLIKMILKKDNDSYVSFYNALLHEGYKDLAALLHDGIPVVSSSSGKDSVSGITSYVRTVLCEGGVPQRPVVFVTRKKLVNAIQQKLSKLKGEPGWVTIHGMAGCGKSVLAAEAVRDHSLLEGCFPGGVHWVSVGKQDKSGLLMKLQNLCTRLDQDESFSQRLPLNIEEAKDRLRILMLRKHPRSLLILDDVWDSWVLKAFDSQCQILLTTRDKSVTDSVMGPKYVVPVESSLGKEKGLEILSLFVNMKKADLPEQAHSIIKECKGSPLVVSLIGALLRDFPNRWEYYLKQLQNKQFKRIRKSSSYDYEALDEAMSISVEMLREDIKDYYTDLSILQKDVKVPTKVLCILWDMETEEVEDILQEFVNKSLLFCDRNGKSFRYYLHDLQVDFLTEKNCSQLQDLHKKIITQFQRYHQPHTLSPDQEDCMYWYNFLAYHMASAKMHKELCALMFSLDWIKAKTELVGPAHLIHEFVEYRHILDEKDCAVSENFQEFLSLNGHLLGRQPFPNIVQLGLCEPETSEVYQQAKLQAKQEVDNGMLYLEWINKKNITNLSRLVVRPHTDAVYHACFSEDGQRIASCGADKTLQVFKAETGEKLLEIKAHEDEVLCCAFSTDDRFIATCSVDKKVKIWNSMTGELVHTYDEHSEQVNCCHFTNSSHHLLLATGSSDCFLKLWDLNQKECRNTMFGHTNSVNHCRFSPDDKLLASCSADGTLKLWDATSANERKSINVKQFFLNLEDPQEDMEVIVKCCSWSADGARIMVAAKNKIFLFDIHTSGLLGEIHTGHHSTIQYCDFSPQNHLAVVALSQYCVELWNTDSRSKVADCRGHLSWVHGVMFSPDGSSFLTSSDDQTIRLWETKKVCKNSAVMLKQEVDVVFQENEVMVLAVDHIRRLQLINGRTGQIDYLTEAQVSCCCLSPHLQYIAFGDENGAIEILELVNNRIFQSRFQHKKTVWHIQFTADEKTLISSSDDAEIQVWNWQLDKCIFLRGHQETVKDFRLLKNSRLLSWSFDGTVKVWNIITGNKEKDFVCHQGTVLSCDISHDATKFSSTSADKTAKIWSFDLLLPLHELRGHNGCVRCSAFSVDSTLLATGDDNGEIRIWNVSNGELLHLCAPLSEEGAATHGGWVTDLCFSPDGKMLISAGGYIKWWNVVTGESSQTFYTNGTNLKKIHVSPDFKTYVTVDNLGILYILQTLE
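System: Reconstituted apoptosome of Apaf-1, cytochrome c, caspase-9, procaspase-3 | Reagent: dATP, cytochrome c, and (Z-DEVD)2-Rh110 caspase-3 substrate | Times: 30 min compound preincubation and 50 min reaction, both room temperature | Detection: Caspase-3-released Rh110 fluorescence, 540 nm emission, 480 nm excitation | Measure: Caspase-3 activity via Apaf-1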
Rh110 interf act = Rh110 fluorescence interference by putative Apaf-1 activators, confirmation, artefact control for Apaf-1 activator project, biochemical, 20 µM | shares compounds with Apaf-1 act | quenched caspase reaction, Ex480/Em540 | fluorescence interference (activity change), % at 20 µM, hits read low | 980 tested, under 10 active;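 active = mean activity change at or below -40% when tested at 20 µM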
Apaf-1 act conf = Apaf-1 activators, single-dose retest, confirmation, biochemical, fluorescence, DEVD-Rh110, 20 µM. shares compounds with Apaf-1 act. activity change, negative = activation, % at 20 µM. reconstituted apoptosome caspase-3 activity; active compounds read low. actives 5% (n = 980). AID 504617, 2011;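 active = mean activity change at or below -40%, meaning activation of 40% or more, at 20 µM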
The depositor's hits bear a star; x = no result shown. The list is a sample of the results.

SMILES	Apaf-1 act	Rh110 interf act	Apaf-1 act conf
CN(C)CCCNC(=O)C[C@H]1C[C@H](C(=O)N2CCCCC2)[C@@]2(CCc3ccccc3)c3[nH]c4ccc(Cl)cc4c3CCN2C1=O	74	x	x
Cc1ccc(SC(C)c2nc(-c3ccccc3)no2)cc1 (stereo not given)	-247*	0	12
CCOCCCNc1nc2nc3ccc(C)cn3c(=O)c2cc1C(=O)NCC1CCCO1 (stereo not given)	-69*	-1	11
C=CCC[C@@H](Cc1ccc(F)cc1)C(=O)OC[C@H]1CCCN1C(=O)[C@@H](CC=C)CC(=O)N[C@H](CO)Cc1ccccc1	40	x	x
CCCCCOC(=O)c1c(N)n(CCOC)c2nc3ccccc3nc12	94	x	x
OCCN1CCN(CCCN2c3ccccc3Sc3ccc(Cl)cc32)CC1	46	x	x
CN1CCN(CCCN2c3ccccc3Sc3ccc(Cl)cc32)CC1	54	x	x
Cc1ccc(NC(=O)CCC(=O)OCc2ccc(Br)cc2)cc1	-46*	-17	9
CCOc1ccc(-c2cc(C(=O)NCCCn3ccnc3)c3cc(Br)ccc3n2)cc1	42	x	x
Oc1ccc(/C=N\Nc2cc(N3CCOCC3)nc(N3CCOCC3)n2)c(O)c1	85	x	x
COc1ccc(C(=O)NCCCNC(=O)c2cc3ccccc3[nH]2)cc1OC	-162*	5	10
CCOC(=O)c1ccc(Nc2nc(N)c3cc(OC)c(OC)cc3n2)cc1	54	x	x
Clc1ccc(-c2nnc3sc(Cc4cccs4)nn23)cc1	58	x	x
Cc1nn(CCc2nn[nH]n2)c2nc(-c3ccc(C4CCCCC4)cc3)cc(C(F)(F)F)c12	60	x	x
COC(=O)C1=C(C)N(Cc2ccccc2)C(=NCc2ccc(OC)cc2)N[C@H]1c1cccc(F)c1	56	x	x
CC/C(=N/Nc1cccc(C)c1)c1cnnc(SC)n1	63	x	x
COc1ccc(C(=O)CN2C(=O)c3ccccc3C2=O)cc1	-165*	10	11
CC(=O)C1=C(c2cccc([N+](=O)[O-])c2)N(C(C)=O)n2c(C)nnc2S1	44	x	x
COC(=O)CCC(=O)OC1(C)C(=O)C=C2C=C(C3CC3)N(CCCCO)C=C2C1=O (stereo not given)	64	x	x
CN1CCCC1CCNc1ccc2sc3ccccc3c(=O)c2c1 (stereo not given)	44	x	x
O=C1NC2=C(CCc3ccccc32)C(c2ccccc2)N1 (stereo not given)	91	x	x
Cc1cc2nn(-c3ccc(Cl)cc3)nc2cc1N	49	x	x
CCOC(=O)C1CCCN(C(=O)c2cccc(S(=O)(=O)N(C)c3c(C)n(C)n(-c4ccccc4)c3=O)c2)C1 (stereo not given)	49	x	x
O=C(COC(=O)c1cc(Cl)ccc1Cl)NCCN1C(=O)CSC1=O	43	x	x
CCN(CC)S(=O)(=O)c1ccc(/C=C/C(=O)OCC#N)cc1	-82*	-7	5
SMILES	Apaf-1 act	Rh110 interf act	Apaf-1 act conf
N#CC1=C(N)C(C#N)(C#N)[C@H](c2ccoc2)[C@H]2CN(Cc3ccccc3)CC=C12	59	x	x
Cc1[nH]n(-c2ccccc2)c(=O)c1N=Nc1cccc(S(=O)(=O)N2CCOCC2)c1	46	x	x
Cc1cc(C(=O)N/N=C/c2c(C)[nH]n(-c3ccccc3)c2=O)n[nH]1	77	x	x
COc1ccc(Oc2nnc(-c3ccc(C)cc3)c3ccccc23)cc1	-172*	10	14
COc1ccccc1OCC(=O)NCC1CCCN(C(=O)c2ccccc2SC)C1 (stereo not given)	51	x	x
CCN(CC)CCOc1ccc(/C(=C(/Cl)c2ccccc2)c2ccccc2)cc1	66	x	x
CCN(CC)S(=O)(=O)c1ccc(N/N=C(\C)c2ccc3c(c2)OCO3)c([N+](=O)[O-])c1	-41*	5	4
CC(Oc1ccc2ccccc2c1)C(=O)NNC(=O)Nc1ccccc1F (stereo not given)	-132*	-5	11
O=C(O)c1ccc2c3c(ncnc13)-c1ccccc1C2=O	44	x	x
COc1cccc(Cn2c(N)c(C#N)c3nc4ccccc4nc32)c1OC	92	x	x
Cc1ccc(C(=O)NC2CCN(C(=O)Nc3ccccc3)CC2)cc1	-50*	5	6
CC(C(=O)NC(=O)NC1CCCCC1)N(C)CC(=O)Nc1ccc(F)c(F)c1F (stereo not given)	46	x	x
CCN1CCN(C2=C(NS(=O)(=O)c3ccccc3)C(=O)c3ccccc3C2=O)CC1	82	x	x
CCOC(=O)Nc1sc2c(c1C#N)CCCC2	-62*	-4	10
c1coc(-c2nnc(-c3ccco3)nn2)c1	84	x	x
COc1ccc2[nH]c3c(C)c4ccncc4c(C)c3c2c1	76	x	x
CCOC(=O)c1nn(-c2ccccc2C)c(=O)c2c(N)scc12	47	x	x
Cc1ccc(-c2csc(NC(=O)C3=NN(C4CCS(=O)(=O)C4)C(=O)CC3)n2)cc1 (stereo not given)	-58*	8	-21
Cc1ccc2oc(=O)cc(CN3CC(C)OC(C)C3)c2c1 (stereo not given)	-66*	11	8
O=C1Nc2ccc(S(=O)(=O)NCc3ccco3)c3cccc1c23	49	x	x
O=C1CC(=Nc2ccccc2)NN1c1ccccc1	66	x	x
Cc1cc(N(CCO)CCO)ccc1N=Nc1cc(F)ccc1F	40	x	x
Cc1cc(C)c(S(=O)(=O)/N=C2/C=C(SCC(=O)O)C(=O)c3ccccc32)cc1C	72	x	x
Cc1ccccc1NC(=S)N/N=C/c1ccc(O)cc1O	-43*	8	-35
O=C1c2ccccc2-c2nnc(-c3ccccc3)cc21	71	x	x
SMILES	Apaf-1 act	Rh110 interf act	Apaf-1 act conf
CC(C)CC(=O)NC(=S)Nc1ccccc1F	-80*	-7	11
O=C(c1ccccc1)c1coc2c1C(=O)c1ccccc1C2=O	64	x	x
CCOc1ccccc1N1CSC2=C(C#N)C(c3c(OC)ccc4ccccc34)CC(=O)N2C1 (stereo not given)	41	x	x
O=C(c1ccco1)N1CCN(C(c2ccccc2)c2nnnn2Cc2cccs2)CC1 (stereo not given)	-107*	9	16
CCOC(=O)c1[nH]c(COC(=O)c2ccccc2NC(=O)c2ccco2)c(C(=O)OCC)c1C	-383*	9	11
CCCCCCCCCCCCCCCCn1cc[n+](C)c1	80	x	x
COC(=O)/C(=C/Nc1ccc(O)cc1)[N+](=O)[O-]	91	x	x
COc1ccc(Cl)cc1C(=O)OCC(=O)NC1CCCC(C)C1C (stereo not given)	-41*	12	15
COc1ccc(C(CCN2CCCC(C)C2)c2c(OC)cc(OC)c3c(-c4ccccc4)cc(=O)oc23)cc1 (stereo not given)	54	x	x
Cc1ccc(S(=O)(=O)Nc2ccc3c(c2)CC(=O)N([C@H](C)CO)C[C@@H](C)[C@H](CN(C)Cc2ccc(-c4ccccc4)cc2)O3)cc1	41	x	x
